These results are taken from ChEMBL document CHEMBL1287664, “Synthesis and biological analysis of prostate-specific membrane antigen-targeted anticancer prodrugs” (J Med Chem, 2010).

In test [1] the test system is LNCaP. The test is described as follows: Cytotoxicity against human LNCAP cells after 2 hrs by [3H]thymidine incorporation assay. The class given is functional, cell-based. Summed up:
(§1)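 LNCaP cells were seeded at 50000 cells/well and grown to monolayers over 48 h. They were exposed to increasing drug concentrations for 2 h at 37 °C, then kept in drug-free medium for 66 h. [3H]-thymidine (1 mCi/mL) was added for 4 h. Cells were TCA-precipitated (5%, 10 min), dissolved in 0.25 N NaOH and scintillation-counted. IC50 came from % incorporation versus log concentration.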
In general terms: Uptake of a labelled nucleoside into DNA is a usual measure of proliferation.

Test [2] deals with LNCaP. The test is described as follows: Cytotoxicity against human LNCAP cells at 100 pM to 1 uM. The class given is functional, cell-based. Summed up:
(§2)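 LNCaP cells (RPMI 1640, 10% heat-inactivated FBS) were seeded at 50000 cells/well and grown 48 h to monolayers. They were pulsed 2 h at 37 °C with drug (free drugs in DMSO; conjugates in saline, ± 100-fold excess PMPA), then chased 66 h drug-free. Cells were labelled 4 h with [3H]-thymidine, TCA-precipitated, NaOH-solubilised and scintillation-counted. IC50 came from % incorporation vs log concentration.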

Test [3] has as its system LNCaP. The test is described as follows: Cytotoxicity against human LNCAP cells. The class given is functional, cell-based. Summed up: as §2
The subject of test [4] is LNCaP. The test is described as follows: Cytotoxicity against human LNCAP cells after 2 hrs by [3H]thymidine incorporation assay in presence of 100-fold […]. In kind it is functional, cell-based. In short, it runs like this: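 LNCaP monolayers (50000 cells/well, 48 h) received 100-fold excess PMPA to block PSMA sites before the saline-dissolved DUPA conjugate was added. Exposure was 2 h at 37 °C, followed by 66 h in drug-free medium. Viability was read as [3H]-thymidine incorporation (1 mCi/mL, 4 h), TCA-precipitated and scintillation-counted. IC50 came from incorporation versus log concentration.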

The target in test [5] is Glutamate carboxypeptidase 2 (Homo sapiens) (UniProt Q04609). In words: Displacement of DUPA-99mTc from human prostate-specific membrane antigen in LNCaP cells assessed as relative binding affinity after 2 hrs at 37 degC. The class given is cell-based.
Test [6] deals with LNCaP. The test is described as follows: Cytotoxicity against human LNCAP cells at 100 pM to 1 uM after 2 hrs by [3H]thymidine incorporation assay. The class given is functional, cell-based. In short, it runs like this: as §1

Activity calls are given as the source filed them. The calls are words filed in the database; no cut-off is given here.

Chain of Glutamate carboxypeptidase 2 (Homo sapiens) (Q04609 whole entry, looked up): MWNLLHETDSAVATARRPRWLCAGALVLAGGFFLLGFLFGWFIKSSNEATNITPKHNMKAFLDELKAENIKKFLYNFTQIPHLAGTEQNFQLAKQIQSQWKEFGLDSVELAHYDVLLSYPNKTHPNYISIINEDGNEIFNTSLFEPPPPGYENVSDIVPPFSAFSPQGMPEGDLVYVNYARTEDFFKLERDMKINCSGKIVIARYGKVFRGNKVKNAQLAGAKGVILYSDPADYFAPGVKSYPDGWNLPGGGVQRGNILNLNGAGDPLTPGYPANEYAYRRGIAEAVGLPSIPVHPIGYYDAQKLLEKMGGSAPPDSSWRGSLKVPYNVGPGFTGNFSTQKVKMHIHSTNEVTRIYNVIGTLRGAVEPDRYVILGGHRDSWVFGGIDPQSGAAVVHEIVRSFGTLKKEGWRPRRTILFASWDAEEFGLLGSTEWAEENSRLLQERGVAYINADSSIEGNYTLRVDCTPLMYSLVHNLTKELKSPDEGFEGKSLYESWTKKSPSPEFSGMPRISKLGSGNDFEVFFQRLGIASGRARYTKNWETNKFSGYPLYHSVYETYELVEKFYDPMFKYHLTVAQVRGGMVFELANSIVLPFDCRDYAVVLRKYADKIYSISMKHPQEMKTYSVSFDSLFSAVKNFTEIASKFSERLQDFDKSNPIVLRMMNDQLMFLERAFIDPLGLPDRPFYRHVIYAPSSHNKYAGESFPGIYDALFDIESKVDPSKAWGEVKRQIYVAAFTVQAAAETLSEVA

The term IC50 denotes the concentration at which inhibition is half-maximal. A high value points to lower potency. For `CC[C@H](C)[C@H](NC(=O)[C@H]1CCCCN1C)C(=O)N(COC(=O)CC(C)C)[C@H](C[C@@H](OC(C)=O)c1nc(C(=O)N[C@@H](Cc2ccc(C)cc2)C[C@H](C)C(=O)NNC(=O)OCCSSC[C@H](NC(=O)[C@H](Cc2ccccc2)NC(=O)[C@H](Cc2ccccc2)NC(=O)CCCCCCCNC(=O)CC[C@H](NC(=O)N[C@H](CCC(=O)O)C(=O)O)C(=O)O)C(=O)O)cs1)C(C)C`, the IC50 in the test on LNCaP [1] was 24 nM.
For the molecule `C[n+]1ccc(-c2cc[n+](C)cc2)cc1`, the outcome with LNCaP [2] was inactive.
As to `OCCC#Cc1nc(-c2ccc(F)cc2)c(-c2ccncc2)n1CCCc1ccccc1`, in the test on LNCaP [2], the outcome was inactive.
Still for that read-out and setting: with `CC[C@@]1(O)C(=O)OCc2c1cc1n(c2=O)Cc2cc3ccccc3nc2-1` the entry was “inactive”; with `COC[C@H]1OC(=O)c2coc3c2[C@@]1(C)C1=C(C3=O)[C@@H]2CCC(=O)[C@@]2(C)C[C@H]1OC(C)=O`, “inactive”; with `C=C1[C@@H]2CCC3[C@@](CC[C@@H]4[C@H](C(=O)O)C[C@@H](O[C@@H]5O[C@H](CO)[C@@H](OS(=O)(=O)O)[C@H](OS(=O)(=O)O)[C@H]5OC(=O)CC(C)C)C[C@@]34C)(C2)[C@@H]1O` (some centres undefined), “inactive”.
The molecule `CC[C@]1(O)C[C@@H]2CN(CCc3c([nH]c4ccccc34)[C@@](C(=O)OC)(c3cc4c(cc3OC)N(C)[C@H]3[C@@](O)(C(=O)NN)[C@H](O)[C@]5(CC)C=CCN6CC[C@]43[C@@H]65)C2)C1` [DESACETYLVINBLASTINEHYDRAZIDE] registered an IC50 in the test with LNCaP [3] (Homo sapiens, LNCaP) of 12.2 nM.
For the molecule `CC[C@]1(O)CCN2CCc3c([nH]c4ccccc34)[C@](C(=O)OC)(c3cc4c(cc3OC)N(C)[C@@H]3[C@](O)(C(=O)NNC(=O)OCCSSC[C@H](NC(=O)[C@H](CC(=O)O)NC(=O)[C@@H](N)CNC(=O)[C@H](Cc5ccccc5)NC(=O)[C@H](Cc5ccccc5)NC(=O)CCCCCCNC(=O)CC[C@H](NC(=O)N[C@H](CCC(=O)O)C(=O)O)C(=O)O)C(=O)O)[C@@H](O)[C@@]5(CC)C=CCN6CC[C@@]43[C@@H]65)CC1C2` (some centres undefined), inhibition in the test with LNCaP [1] was half-maximal at 31 nM (IC50). Besides, in the test on LNCaP [4], the result was inactive. The RBA in test [5] was 25%.
`C[C@]12C=CC(=O)C=C1CC[C@@H]1[C@@H]2[C@@H](O)C[C@@]2(C)[C@H]1CC[C@]2(O)C(=O)CO`: the result with LNCaP [2] was inactive.
`CC[C@]1(O)C[C@@H]2CN(CCc3c([nH]c4ccccc34)[C@@](C(=O)OC)(c3cc4c(cc3OC)N(C)[C@H]3[C@@](O)(C(N)=O)[C@H](O)[C@]5(CC)C=CCN6CC[C@]43[C@@H]65)C2)C1` [VINDESINE] had an IC50 with LNCaP [3] (Homo sapiens, LNCaP) of 9.5 nM.
On to `C[S+]([O-])c1ccc(-c2nc(-c3ccc(F)cc3)c(-c3ccncc3)[nH]2)cc1` (centres undefined), for which the result in the test with LNCaP [2] was inactive.
`COc1cccc2c1C(=O)c1c(O)c3c(c(O)c1C2=O)C[C@@](O)(C(=O)CO)C[C@@H]3O[C@H]1C[C@H](N)[C@H](O)[C@H](C)O1` [DOXORUBICIN] showed an IC50 in the test with LNCaP [3] (Homo sapiens, LNCaP) of 77.6 nM.
As to `CC1=C[C@H]2O[C@@H]3C[C@H]4OC(=O)/C=C\C=C\C(=O)OCC[C@@H](C)[C@H](O)C(=O)OC[C@@]2(CC1)[C@]4(C)[C@]31CO1` [VERRUCARIN A], in the test on LNCaP [3] (lncap), half-maximal inhibition (IC50) was put at 3.3 nM.
On to `CO[C@@H]1C[C@@H](C[C@H]2CC[C@H](C)[C@H]([C@@H](C)C(=O)O)O2)O[C@]2(O[C@](C)([C@H]3CC[C@@](C)([C@@H]4O[C@@H]([C@H]5O[C@@](O)(CO)[C@H](C)C[C@@H]5C)C[C@@H]4C)O3)C[C@H]2C)[C@@H]1C`, for which the result in the test with LNCaP [2] was inactive.
As for `CC1=C[C@H]2O[C@@H]3C[C@H]4OC(=O)/C=C/C=C/C(=O)OCC[C@@H](C)[C@H](OC(=O)OCCSSC[C@H](NC(=O)[C@H](CC(=O)O)NC(=O)[C@@H](N)CNC(=O)[C@H](Cc5ccccc5)NC(=O)[C@H](Cc5ccccc5)NC(=O)CCCCCCNC(=O)CC[C@H](NC(=O)N[C@H](CCC(=O)O)C(=O)O)C(=O)O)C(=O)O)C(=O)OC[C@@]2(CC1)[C@]4(C)[C@]31CO1`, the outcome in the test with LNCaP [6] was inactive. In test [5], the RBA is 34%.
Molecule `CC[C@H](C)[C@H](NC(=O)[C@H]1CCCCN1C)C(=O)N(COC(=O)CC(C)C)[C@H](C[C@@H](OC(C)=O)c1nc(C(=O)N[C@@H](Cc2ccc(C)cc2)C[C@H](C)C(=O)NNC(=O)OCCSSC[C@@H](NC(=O)[C@H](Cc2ccccc2)NC(=O)[C@H](CC(=O)O)NC(=O)CC[C@H](NC(=O)CC[C@H](NC(=O)N[C@@H](CCC(=O)O)C(=O)O)C(=O)O)C(=O)O)C(=O)O)cs1)C(C)C` yielded an IC50 with LNCaP [1] of 5 nM.
Molecule `CC[C@H](C)[C@H](NC(=O)[C@H]1CCCCN1C)C(=O)N(COC(=O)CC(C)C)[C@H](C[C@@H](OC(C)=O)c1nc(C(=O)N[C@@H](Cc2ccc(C)cc2)C[C@H](C)C(=O)O)cs1)C(C)C` [TUBULYSIN] gave an IC50 with LNCaP [3] (Homo sapiens, LNCaP) of 2.5 nM.
In the test on LNCaP [1], `CC[C@H](C)[C@H](NC(=O)[C@H]1CCCCN1C)C(=O)N(COC(=O)CC(C)C)[C@H](C[C@@H](OC(C)=O)c1nc(C(=O)N[C@@H](Cc2ccc(C)cc2)C[C@H](C)C(=O)NNC(=O)OCCSSC[C@H](NC(=O)[C@H](CC(=O)O)NC(=O)[C@@H](N)CNC(=O)[C@H](Cc2ccccc2)NC(=O)[C@H](Cc2ccccc2)NC(=O)CCCCCCNC(=O)CC[C@H](NC(=O)N[C@H](CCC(=O)O)C(=O)O)C(=O)O)C(=O)O)cs1)C(C)C` registered an IC50 of 6 nM. Besides, the outcome in the test with LNCaP [4] was inactive. In addition, the RBA in test [5] was 26%.
`CC(=O)O[C@H]1C(=O)[C@@]2(C)[C@H]([C@H](OC(=O)c3ccccc3)[C@]3(O)C[C@H](OC(=O)[C@H](O)[C@@H](NC(=O)c4ccccc4)c4ccccc4)C(C)=C1C3(C)C)[C@]1(OC(C)=O)CO[C@@H]1C[C@@H]2O` [PACLITAXEL]: 22.3 nM corresponded to half-maximal inhibition in the test with LNCaP [3] (Homo sapiens, LNCaP) (IC50).
